Data reported in ChEMBL document CHEMBL1136390, “Piperazinyl-linked fluoroquinolone dimers possessing potent antibacterial activity against drug-resistant strains of Staphylococcus aureus” (2003).
≈ marks a conversion by molar mass, not a printed value.

How the values were obtained:
Assay type in all cases: functional
Staphylococcus aureus [1] = assay: Minimum inhibitory concentration tested against vancomycin-insensitive SA (GISA 992 strain)
How it was run: (§1)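 MICs against S. aureus strains were read in µg/mL from a dilution series. Stated error for each MIC is ± one dilution.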

Staphylococcus aureus [2] = assay: Minimum inhibitory concentration tested against Staphylococcus aureus 1199 strain; how it was run: as §1
Staphylococcus aureus [3] = assay: Minimum inhibitory concentration tested against Staphylococcus aureus 1199B strain; how it was run: as §1
Staphylococcus aureus [4] = assay: Minimum inhibitory concentration tested against Staphylococcus aureus 1199-3 strain; how it was run: as §1
Staphylococcus aureus [5] = assay: Minimum inhibitory concentration tested against methicillin resistant Staphylococcus aureus 494 strain (MRSA 494)
How it was run: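 MIC in µg/mL against drug-resistant S. aureus strains; error stated as ± one dilution.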

SMILES	MIC (Staphylococcus aureus [1])	MIC (Staphylococcus aureus [2])	MIC (Staphylococcus aureus [3])	MIC (Staphylococcus aureus [4])	MIC (Staphylococcus aureus [5])
CCn1cc(C(=O)O)c(=O)c2cnc(N3CCN(Cc4ccc(CN5CCN(c6cc7c(cc6F)c(=O)c(C(=O)O)cn7C6CC6)CC5)cc4)CC3)nc21	2 µg/mL (≈ 2.71 µM)	< 0.03 µg/mL	< 0.03 µg/mL	< 0.03 µg/mL	0.125 µg/mL (≈ 0.17 µM)
O=C(O)c1cn(C2CC2)c2cc(N3CCN(Cc4ccc(CN5CCN(c6cc7c(cc6F)c(=O)c(C(=O)O)cn7C6CC6)CC5)cc4)CC3)c(F)cc2c1=O	4 µg/mL (≈ 5.23 µM)	0.125 µg/mL (≈ 0.163 µM)	0.125 µg/mL (≈ 0.163 µM)	0.125 µg/mL (≈ 0.163 µM)	0.125 µg/mL (≈ 0.163 µM)
O=C(O)c1cn(C2CC2)c2cc(N3CCN(Cc4cccc(CN5CCN(c6cc7c(cc6F)c(=O)c(C(=O)O)cn7C6CC6)CC5)c4)CC3)c(F)cc2c1=O	> 16 µg/mL	0.06 µg/mL (≈ 0.0784 µM)	0.125 µg/mL (≈ 0.163 µM)	0.06 µg/mL (≈ 0.0784 µM)	< 0.03 µg/mL
O=C(O)c1cn(C2CC2)c2cc(N3CCN(Cc4cccc(CN5CCN(c6cc7c(cc6F)c(=O)c(C(=O)O)cn7C6CC6)CC5)n4)CC3)c(F)cc2c1=O	8 µg/mL (≈ 10.4 µM)	< 0.03 µg/mL	< 0.03 µg/mL	< 0.03 µg/mL	0.06 µg/mL (≈ 0.0783 µM)
O=C(O)c1cn(C2CC2)c2cc(N3CCN(C/C=C/CN4CCN(c5cc6c(cc5F)c(=O)c(C(=O)O)cn6C5CC5)CC4)CC3)c(F)cc2c1=O	> 16 µg/mL	0.03 µg/mL (≈ 0.042 µM)	0.03 µg/mL (≈ 0.042 µM)	0.06 µg/mL (≈ 0.0839 µM)	0.125 µg/mL (≈ 0.175 µM)
CCn1cc(C(=O)O)c(=O)c2cnc(N3CCN(Cc4ccc(CN5CCN(c6ncc7c(=O)c(C(=O)O)cn(CC)c7n6)CC5)cc4)CC3)nc21	8 µg/mL (≈ 11.3 µM)	0.5 µg/mL (≈ 0.705 µM)	4 µg/mL (≈ 5.64 µM)	0.5 µg/mL (≈ 0.705 µM)	2 µg/mL (≈ 2.82 µM)
CCn1cc(C(=O)O)c(=O)c2cc(F)c(N3CCN(C/C=C/CN4CCN(c5cc6c(cc5F)c(=O)c(C(=O)O)cn6CC)CC4)CC3)cc21	> 16 µg/mL	0.25 µg/mL (≈ 0.362 µM)	0.125 µg/mL (≈ 0.181 µM)	0.125 µg/mL (≈ 0.181 µM)	0.125 µg/mL (≈ 0.181 µM)
O=C(O)c1cn(C2CC2)c2cc(N3CCN(Cc4ccc(-c5ccc(CN6CCN(c7cc8c(cc7F)c(=O)c(C(=O)O)cn8C7CC7)CC6)cc5)cc4)CC3)c(F)cc2c1=O	> 16 µg/mL	4 µg/mL (≈ 4.76 µM)	8 µg/mL (≈ 9.51 µM)	8 µg/mL (≈ 9.51 µM)	
CCn1cc(C(=O)O)c(=O)c2cc(F)c(N3CCN(Cc4ccc(CN5CCN(c6cc7c(cc6F)c(=O)c(C(=O)O)cn7C6CC6)CC5)cc4)CC3)cc21	4 µg/mL (≈ 5.31 µM)	< 0.03 µg/mL	0.06 µg/mL (≈ 0.0797 µM)	< 0.03 µg/mL	
CCn1cc(C(=O)O)c(=O)c2cc(F)c(N3CCN(Cc4ccc(CN5CCN(c6cc7c(cc6F)c(=O)c(C(=O)O)cn7CC)CC5)cc4)CC3)cc21	4 µg/mL (≈ 5.4 µM)	0.06 µg/mL (≈ 0.081 µM)	1 µg/mL (≈ 1.35 µM)	0.06 µg/mL (≈ 0.081 µM)	0.06 µg/mL (≈ 0.081 µM)
O=C(O)c1cn(C2CC2)c2cc(N3CCNCC3)c(F)cc2c1=O [CIPROFLOXACIN]	> 32 µg/mL		8 µg/mL (≈ 24.1 µM)	1 µg/mL (≈ 3.02 µM)	0.5 µg/mL (≈ 1.51 µM)
CCn1cc(C(=O)O)c(=O)c2cc(F)c(N3CCNCC3)cc21 [NORFLOXACIN]	> 16 µg/mL	0.5 µg/mL (≈ 1.57 µM)	> 16 µg/mL	4 µg/mL (≈ 12.5 µM)	2 µg/mL (≈ 6.26 µM)
CCn1cc(C(=O)O)c(=O)c2cnc(N3CCNCC3)nc21 [PIPEMIDIC ACID]	> 16 µg/mL	> 16 µg/mL	> 16 µg/mL	> 16 µg/mL	
